Source: PubChem BioAssay (Broad Institute)
Shown are actives, neighbours in structure and some others; about 1.4% of the full set was active somewhere.
ERp5 inh – blocks human ERp5 reductase activity on insulin; Q15084; ERp5 insulin aggregation, absorbance 650 nm, 90 min; inhibition, % at 9.99 µM; 350,000 compounds, 0.05% hits; AID 651711;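 active means mean replicate inhibition above about 25%, with every replicate also reaching it, limit read from the data, passing the limit was not always enough; inconclusive means only one of those two criteria met; inactive means neither criterion met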
GSIS activator – GLuc luminescence reporter in INS-1E cells, primary screen for activators of glucose-dependent secretion of insulin | INS-1E GLuc reporter insulin secretion, 2-3 h | activation, % at 16.6 µM | 370,000 compounds, 0.61% hits;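 active means lowest replicate activation of at least 40%, so every replicate reaches that level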;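 further: 0% = median of neutral control wells and 100% = median of IBMX positive control wells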
PDI turbidity – blocks human protein disulfide isomerase activity | P07237 | inhibition, % at 10 µM | 350,000 compounds, 0.052% hits | PDI insulin aggregation turbidity, A650, 90 min;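 active means mean inhibition across replicates of 30% or more, whatever share of single replicates reach that level; inconclusive means mean inhibition below 30% while every single replicate reaches 30%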
Target sequence (P07237 whole entry, looked up): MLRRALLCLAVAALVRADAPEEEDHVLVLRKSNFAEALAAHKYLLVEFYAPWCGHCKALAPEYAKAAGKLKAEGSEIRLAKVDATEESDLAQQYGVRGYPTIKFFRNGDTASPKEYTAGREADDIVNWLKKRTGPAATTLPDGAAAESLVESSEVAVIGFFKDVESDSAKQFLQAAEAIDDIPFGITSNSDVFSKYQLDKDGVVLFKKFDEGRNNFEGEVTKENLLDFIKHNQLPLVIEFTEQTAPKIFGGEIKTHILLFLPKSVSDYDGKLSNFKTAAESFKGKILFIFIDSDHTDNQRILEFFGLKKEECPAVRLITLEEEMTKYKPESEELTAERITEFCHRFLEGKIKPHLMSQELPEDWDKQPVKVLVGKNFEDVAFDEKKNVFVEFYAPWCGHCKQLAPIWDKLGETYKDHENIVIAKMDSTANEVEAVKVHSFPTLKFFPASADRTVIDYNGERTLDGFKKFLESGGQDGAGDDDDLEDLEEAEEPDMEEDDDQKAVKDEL
FN deposition inh – fibronectin deposition inhibition | 350,000 compounds, 0.086% hits | AH1F fibroblasts, Alexa488-fibronectin deposition fluorescence, overnight | inhibition, % at 12.6 µM;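 active means mean inhibition across replicates of 30% or more, regardless of how many single replicates reach that level; inconclusive means mean under 30% yet at least half of replicates reach 30%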;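 further: positive control wells lacked labelled fibronectin entirely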
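Assay system: AH1F fibroblasts / Quantity: 10000 cells per well / Medium: DMEM plus 2% serum, read in PBS / Reagent: labelled fibronectin 24 nM / Dosing: single dose, pinned / Times: 1 h cell attachment, overnight exposure to compound and label / Signal: fluorescence, ex 485 nm, em 525 nm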
Env fusion inh – inhibitors of HIV Env-mediated cell fusion. inhibition, % at 12.3 µM. 360,000 compounds, 1.1% hits. HeLa-JRFL Env/CEM21 cell fusion, luciferase. AID 651610;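 active means mean replicate inhibition score of at least 50 and every replicate individually at or above 50; inconclusive means only one of the two criteria met; inactive means mean below 50 and not all replicates reaching 50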;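 further: 0% = plate neutral controls and 100% = maraviroc near 300 nM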
Active calls of the source: *; ? = inconclusive; . = no result given; ! = not confirmed by another sample; [ ] = remark or other dose.

SMILES	ERp5 inh	GSIS activator	PDI turbidity	FN deposition inh	Env fusion inh
O=S(=O)(/C(=C/c1ccc(C(F)(F)F)cc1)c1nc2ccccc2[nH]1)c1ccccc1	.	-28.8	-1.3	64.8*	-127.0
C[C@@H]1CN([C@H](C)CO)C(=O)c2cccc(NC(=O)c3ccncc3)c2O[C@@H]1CN(C)CC1CCCCC1	.	21.3	.	-20.6	-43.7[16.7 µM]
COc1ccc(NC(=O)C2CCN(c3cc(-c4ccccc4)nc4ncnn34)CC2)cc1OC	.	-21.1	0.6	1.8	60.1*
Nc1nc(Nc2ccc(Cl)cc2)nc(NCc2ccco2)c1[N+](=O)[O-]	4.0	-2.8	3.5	-0.5	58.8*
O=C1C=C(c2c(O)ccc3ccccc23)c2ccccc2C1=O	-4.8	40.8*	7.9	16.3	13.0
COc1ccc(CN2CC3(CN(C(=O)C4CC4)C3)c3c(n(C)c4cc(OC)ccc34)[C@@H]2CO)cc1	3.1	-19.4	.	.	.
CCS(=O)(=O)N1CC2(CN(C(=O)CN3CCOCC3)[C@@H](CO)c3c2c2ccc(OC)cc2n3C)C1	-1.4	23.0	.	.	-13.8[16.7 µM]
O=C(NCc1cccnc1)c1cccc(S(=O)(=O)NCc2ccccc2)c1	2.9	46.0*	-10.1	4.7	.
COc1ccc(C(=O)CSc2cc(C)nc(SCC(=O)c3ccc(C)cc3)n2)cc1	.	.	-3.3	.	.
O=c1[nH][nH]cc1C=Nc1ccccc1Cl	3.8	8.8	2.6	2.8	4.5
Cc1ccccc1CN(C)C[C@@H]1OCc2cn(nn2)CCCC(=O)N([C@H](C)CO)C[C@@H]1C	1.3	2.6	.	-0.8	-9.1[16.7 µM]
C[C@H]1CN([C@@H](C)CO)C(=O)Cc2cc(NC(=O)Nc3ccccc3)ccc2O[C@H]1CN(C)S(=O)(=O)c1cccs1	0.3	-17.4	.	.	69.7*[16.7 µM]
S=C1NC2(CCCCCC2)NN1c1ccccc1	-0.1	19.0	.	4.1	55.4*
CCOc1ccc(Oc2ccc(S(=O)(=O)N3CCOCC3)cc2NC(=O)C2=COCCO2)cc1	0.6	-21.0	-3.6	2.3	0.7
C[C@@H]1CN([C@H](C)CO)C(=O)c2cccc(NS(C)(=O)=O)c2O[C@H]1CN(C)S(=O)(=O)c1ccc(F)cc1	.	6.2	.	.	10.4[16.7 µM]
C[C@@H]1CCCCO[C@H](CN(C)C)[C@@H](C)CN([C@H](C)CO)C(=O)c2cc(NS(=O)(=O)c3ccc(Cl)cc3)ccc2O1	-4.2	4.2	.	.	0.7[16.7 µM]
CO[C@H](CN(C)C(=O)C1CC1)[C@H](C)CN(C(=O)Nc1ccc(C(F)(F)F)cc1)[C@@H](C)CO	16.0	-35.9	.	-3.7	55.6*[16.7 µM]
COc1ccc(Nc2nc3ccccc3n3cnnc23)cc1Cl	0.0	6.3	1.7	5.5	14.1
COc1ccc(-c2ccc3n(c2=O)C[C@@H]2[C@@H](CO)[C@H](C(=O)N(C)C)N(CC4CC4)[C@H]32)cc1	2.9	5.3	.	.	.
COCCNc1nc(Oc2cccc(F)c2)c2sccc2n1	-0.3	10.6	16.0	12.2	-34.8
O=C(Nc1ccc(Cn2cccn2)cc1)c1ccc(COc2ccc(Br)cc2)cc1	-6.7	-4.8	-2.7	.	.
COc1ccc(C)cc1NC(=O)CSc1nnc(CC(=O)Nc2cccc(C(F)(F)F)c2)n1C	.	3.8	-4.7	13.7	79.9*
CCOC(=O)C(c1ccccc1)C(Nc1cc(C(F)(F)F)cc(C(F)(F)F)c1)c1ccccn1 (stereo not given)	2.4	-6.9	-2.3	-8.1	67.2*
C[C@@H]1CN([C@H](C)CO)C(=O)c2cccc(NC(=O)c3ccc(-c4nccs4)cc3)c2O[C@@H]1CN(C)Cc1ccc(C(=O)O)cc1	-9.0	9.4	.	.	-19.1[16.7 µM]
C/C(=N\NC(=O)c1cccc(Cl)c1)C1C(=O)c2ccccc2C1=O	-0.2	-49.7	0.7	-2.0	56.9*
SMILES	ERp5 inh	GSIS activator	PDI turbidity	FN deposition inh	Env fusion inh
COc1cc(-c2nc3oc4ccccc4c(=O)c3c(=O)n2Cc2ccco2)cc(OC)c1OC	.	.	-9.9	-7.6	92.3*
CC(C)CC#Cc1ccc2c(c1)O[C@@H](CN(C)S(=O)(=O)c1cccc(F)c1)[C@@H](C)CN([C@@H](C)CO)S2(=O)=O	0.9	.	.	.	77.5*[16.7 µM]
O=c1[nH][nH]cc1C=Nc1ccccc1O	.	.	14.4	.	71.5*
Cc1cccc([C@@H]2[C@@H]3C(=O)N(Cc4ccccc4)C(=O)[C@@H]3[C@]3(Cc4ccccc4)C(=O)N(c4cccc(Cl)c4)C(=O)N23)c1	-7.2	-5.6	8.6	-8.8	-206.1
O=C(NN=Cc1c(O)ccc2ccccc12)c1ccncc1	5.8	.	-3.4	19.9	-37.0
COc1ccccc1-c1cnc2c(c1)C(=O)N([C@H](C)CO)C[C@@H](C)[C@H](CN(C)C)O2	-1.9	19.9	.	-1.8	4.1[16.7 µM]
CC(C)C#Cc1ccc([C@H]2[C@H]3CN(C(=O)c4ccc5c(c4)OCO5)CC(=O)N3[C@H]2CO)cc1	-2.0	-15.9	.	-4.9	.
Cc1noc(C)c1NC(=O)N(C)C[C@@H]1Oc2c(NC(=O)Nc3ccccc3)cccc2C(=O)N([C@H](C)CO)C[C@@H]1C	.	6.3	.	.	-17.2[16.7 µM]
Cc1cc2sc3ccc(C#CC4(O)CCCCC4)cc3c(=O)c2cc1C	4.5	.	-3.1	0.2	65.3*
COc1ccc(S(=O)(=O)N2CCc3ccccc3C2)cc1OC	-1.6	62.8*	-4.4	.	.
COc1ccc(OCC(=O)Nc2ccccc2N2CCN(C)CC2)cc1	1.2	9.7	4.9	0.0	14.8
CCOC(=O)N1CCN(c2ncnc3c2[nH]c2ccc(OC)cc23)CC1	.	.	17.9	.	1.7
CS(=O)(=O)c1ccc(S(=O)CC(=O)OCc2ccccc2)c([N+](=O)[O-])c1 (stereo not given)	-3.2	80.7*	-4.2	-0.1	-175.0
c1ccc(Nc2nc(N3CCCC3)nc(N3CCOCC3)n2)cc1	-0.9	-7.2	6.5	5.4	61.5*
C[C@@H]1CN([C@@H](C)CO)C(=O)c2cc(/C=C/c3ccccc3)cnc2O[C@@H]1CN(C)C(=O)NC1CCCCC1	-0.2	-33.2	.	0.8	-13.2[16.7 µM]
Cc1cccc(S(=O)(=O)N2C[C@@H]3N[C@H](C2)C3c2ccc(-c3ccccc3F)cc2)c1 (stereo not given in full)	0.0	81.1*!	.	11.1	.
C[C@@H]1CN([C@@H](C)CO)C(=O)c2cc(NC(=O)C3CCCCC3)ccc2O[C@H]1CN(C)Cc1ccc(-c2ccccc2)cc1	4.3	1.8	.	30.2*	.
Cc1ccc(OCCCCNC(C)c2ccccc2)c(C)c1 (stereo not given)	-3.2	-1.6	-8.6	12.6	96.3*
C[C@H]1CN([C@@H](C)CO)C(=O)c2cc(NC(=O)CCN3CCOCC3)ccc2O[C@@H]1CN(C)S(=O)(=O)c1ccc(Cl)cc1	1.2	-0.8	.	.	.
COc1cc(/C=N/NS(=O)(=O)c2ccc(C)cc2)ccc1OCc1ccc(C(=O)O)cc1	.	1.2	5.3	13.2	72.4*
CC1(C)NC(=O)N(CCOCCOc2cccc(Oc3ccccc3)c2)C1=O	.	.	1.5	.	60.2*
CCCNC(=O)N[C@H]1C=C[C@@H](CC(=O)NC2CCC2)O[C@@H]1CO	-5.6	1.4	.	-8.4	8.5[16.7 µM]
CSCCC(NS(=O)(=O)c1ccc2c(c1)oc(=O)n2C)C(=O)NC1CCC(C)CC1 (stereo not given)	-8.0	5.6	.	-11.4	60.0*
